Each structure is given as a SMILES string. pKi: −log10 of the molar value.

Six compounds from ChEMBL document CHEMBL3808300, “Atropisomer Control in Macrocyclic Factor VIIa Inhibitors” (J Med Chem, 2016) can be followed below.

The target of assay [1] is Kallikrein-1 (Homo sapiens, UniProt P06870). In words: Inhibition of purified human tissue kallikrein 1 using H-D-Val-Leu-Arg-AFC as substrate. The essentials: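 Uses purified human tissue kallikrein 1 at 37 °C. Ki is averaged from two independent experiments. The procedure follows an earlier published protocol.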
The target of assay [2] is Coagulation factor X (Homo sapiens, UniProt P00742). In words: Inhibition of purified human factor 10a using S2765 as substrate after 30 to 60 mins. The essentials: (§1)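 Purified human enzyme, run at 25 °C. The reported Ki is the average of two experiments. The full protocol follows a previously published method.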
Assay [3] deals with Prothrombin (Homo sapiens, UniProt P00734). In words: Inhibition of purified human thrombin after 30 to 60 mins. In short, it runs like this: as §1
The target of assay [4] is Coagulation factor VII/tissue factor (Homo sapiens, UniProt P08709). In words: Inhibition of recombinant human Tissue factor/factor 7a using S2288 as substrate after 30 to 60 mins. Format: protein-complex assay. In short, it runs like this:
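Enzyme is recombinant human TF/FVIIa complex, assayed at 25 °C. Ki is the mean of two experiments, and the method is the published protocol.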

Assay [5] has as its target Trypsin (Homo sapiens, UniProt P07477+P07478+P35030). Put plainly: Inhibition of purified human trypsin after 30 to 60 mins. Format: protein assay. In short, it runs like this:
as §1

The target in assay [6] is Coagulation factor XI (Homo sapiens, UniProt P03951). Put plainly: Inhibition of purified human factor 11a after 30 to 60 mins. The essentials: as §1
Sequence of Coagulation factor XI (P03951 19-387 limits assumed): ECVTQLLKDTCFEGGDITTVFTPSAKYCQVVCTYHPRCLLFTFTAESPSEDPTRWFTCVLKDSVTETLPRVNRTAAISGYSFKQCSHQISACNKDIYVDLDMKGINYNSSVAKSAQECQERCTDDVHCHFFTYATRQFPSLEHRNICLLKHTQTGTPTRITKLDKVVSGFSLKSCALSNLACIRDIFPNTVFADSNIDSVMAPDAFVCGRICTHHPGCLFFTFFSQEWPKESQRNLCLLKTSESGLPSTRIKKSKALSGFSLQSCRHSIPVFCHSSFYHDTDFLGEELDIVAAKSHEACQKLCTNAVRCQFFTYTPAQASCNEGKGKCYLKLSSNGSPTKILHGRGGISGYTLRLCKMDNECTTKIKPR
Sequence of Coagulation factor XI (P03951 388-625 limits assumed): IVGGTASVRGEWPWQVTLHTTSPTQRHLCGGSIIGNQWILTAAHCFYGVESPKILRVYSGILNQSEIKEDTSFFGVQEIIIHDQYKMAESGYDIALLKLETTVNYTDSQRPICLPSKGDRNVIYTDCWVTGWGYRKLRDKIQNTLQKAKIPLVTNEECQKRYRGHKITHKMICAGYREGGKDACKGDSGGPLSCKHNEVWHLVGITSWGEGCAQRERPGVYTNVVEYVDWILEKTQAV

Sequence of Kallikrein-1 (P06870 whole entry): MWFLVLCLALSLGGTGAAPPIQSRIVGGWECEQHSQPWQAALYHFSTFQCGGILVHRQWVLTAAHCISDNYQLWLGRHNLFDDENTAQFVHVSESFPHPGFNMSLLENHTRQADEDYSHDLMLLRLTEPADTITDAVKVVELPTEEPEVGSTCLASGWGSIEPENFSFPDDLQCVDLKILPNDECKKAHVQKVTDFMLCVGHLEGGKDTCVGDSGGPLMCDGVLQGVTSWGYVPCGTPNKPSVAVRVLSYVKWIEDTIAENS
Sequence of Coagulation factor VII/tissue factor (P08709 61-212 limits assumed): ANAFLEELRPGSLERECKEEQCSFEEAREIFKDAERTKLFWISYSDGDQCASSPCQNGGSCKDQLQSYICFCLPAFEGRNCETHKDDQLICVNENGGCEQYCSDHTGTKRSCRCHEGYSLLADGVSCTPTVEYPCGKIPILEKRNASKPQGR
Sequence of Coagulation factor VII/tissue factor (P08709 213-466 limits assumed): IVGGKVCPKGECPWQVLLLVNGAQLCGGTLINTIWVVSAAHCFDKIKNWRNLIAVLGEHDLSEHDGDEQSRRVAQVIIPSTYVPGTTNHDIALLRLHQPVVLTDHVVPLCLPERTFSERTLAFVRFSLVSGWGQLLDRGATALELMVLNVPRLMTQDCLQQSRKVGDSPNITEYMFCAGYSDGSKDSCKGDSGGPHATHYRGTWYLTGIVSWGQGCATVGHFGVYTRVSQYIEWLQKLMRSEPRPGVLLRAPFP
Sequence of Coagulation factor VII/tissue factor (P13726 33-295 partner limits assumed): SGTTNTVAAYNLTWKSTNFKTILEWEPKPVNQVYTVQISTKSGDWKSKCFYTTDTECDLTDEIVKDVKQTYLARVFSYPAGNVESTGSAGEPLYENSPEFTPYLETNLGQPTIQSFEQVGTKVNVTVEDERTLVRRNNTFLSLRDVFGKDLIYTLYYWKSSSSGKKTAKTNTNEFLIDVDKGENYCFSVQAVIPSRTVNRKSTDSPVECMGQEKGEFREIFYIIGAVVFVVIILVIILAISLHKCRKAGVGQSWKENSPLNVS
Sequence of Coagulation factor X (P00742 41-179 limits assumed): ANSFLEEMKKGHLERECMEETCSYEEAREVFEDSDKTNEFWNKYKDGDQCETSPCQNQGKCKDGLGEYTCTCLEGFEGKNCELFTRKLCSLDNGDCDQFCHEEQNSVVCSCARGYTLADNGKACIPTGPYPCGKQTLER
Sequence of Coagulation factor X (P00742 235-488 limits assumed): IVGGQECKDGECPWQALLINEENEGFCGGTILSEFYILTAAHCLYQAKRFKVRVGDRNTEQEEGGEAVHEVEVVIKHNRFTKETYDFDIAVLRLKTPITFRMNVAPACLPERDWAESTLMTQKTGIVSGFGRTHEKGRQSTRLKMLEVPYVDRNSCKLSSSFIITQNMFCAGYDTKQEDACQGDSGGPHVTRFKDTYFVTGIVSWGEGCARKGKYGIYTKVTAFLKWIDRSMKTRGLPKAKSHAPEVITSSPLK

Usually pKi stands for the Ki on a negative log10 scale, so that one unit is a factor of ten. What is called Ki is the equilibrium dissociation constant of an inhibitor or competing ligand from its target. A lower Ki goes with tighter binding. As for `Cc1cc2ccc1[C@@H](C)COC(=O)Nc1cccc(c1)CNC(=O)[C@@H]2Nc1ccc2c(N)nccc2c1`, the negative-log Ki (pKi) in assay [1] is 7.60; in assay [2], below 4.88; in assay [3] it was below 4.94; in assay [4], 8.85; in assay [6], below 4.85. In assay [5], this compound had an inhibitory constant (Ki) above 10 µM.
As for `C[C@H]1COC(=O)Nc2cccc(c2)CNC(=O)C(Nc2ccc3c(N)nccc3c2)c2ccc1cc2` (stereo partly drawn), the pKi in assay [1] is 7.60; in assay [2], 5.35; in assay [3] it was 5.33; in assay [4], 6.85; in assay [6], 5.04. This compound also registered a Ki in assay [5] above 6.2 µM.
For `Nc1nccc2cc(NC3C(=O)NCc4cccc(c4)NC(=O)OCCc4ccc3cc4)ccc12` (stereo not drawn), the pKi is 7.46 in assay [1]; 6.21 in assay [2]; below 4.89 in assay [3]; 6.29 in assay [4]; 5.24 in assay [6]. The compound further returned an inhibitory constant (Ki) in assay [5] of 3.5 µM.
Consider `Cc1cc2ccc1[C@@H](C)COC(=O)Nc1cccc(c1)CNC(=O)[C@H]2Nc1ccc2c(N)nccc2c1`, for which the pKi in assay [1] was 7.51; in assay [2], below 4.88; in assay [3], below 4.94; in assay [4] it was 5.35; in assay [6] it was below 4.85. Besides, the inhibition constant Ki in assay [5] was above 10 µM.
On to `C[C@@H]1COC(=O)Nc2cccc(c2)CNC(=O)C(Nc2ccc3c(N)nccc3c2)c2ccc1cc2` (stereo partly drawn), for which the pKi in assay [1] was 8.40; in assay [2] it was 5.17; in assay [3] it was 5.13; in assay [4], 5.84; in assay [6], below 4.96. The compound also came in with a Ki in assay [5] above 6.2 µM.
On to `CC1COC(=O)Nc2cccc(c2)CNC(=O)C(Nc2ccc3c(N)nccc3c2)c2ccc1cc2` (stereo not drawn), for which the figures for the pKi in assay [2], in assay [3] and in assay [6] were 5.59, below 4.89 and 4.97, respectively.
